PfG6PD inh: PfG6PD (Plasmodium falciparum) enzyme inhibition; PfGluPho enzyme, NADPH resazurin-diaphorase fluorescence; inhibition, % at 20 µM; AID 504690; 350,000 compounds, 0.78% hits;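 active means inhibition reaching at least a set limit at 20 µM in the primary screen, cut at about 59% in these data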
ATG4B inhibitor: ATG4B (human) cysteine protease inhibition | ATG4B cleavage of LC3-PLA2, NBD-HPC fluorescence, 1 h | inhibition, % at 8.33 µM | 340,000 compounds, 0.51% hits | AID 504462; in the data active means inhibition above about 40%
PKA-R2B act: activates the human PKA-R2B holoenzyme complex. P22694+P31323. PKA-R2B holoenzyme dissociation, Cy5-IP20 fluorescence polarization; R2B truncated from residue 108, S112A mutant; 0% DMSO only, 100% 113 µM cGMP. activation, % at 11.4 µM. 340,000 compounds, 0.079% hits;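 active means activation above a cutoff set at the mean over all compounds plus 3 SD, cut at about 18% in these data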;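 further: higher means more holoenzyme dissociation and a rise in polarization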
HKDC1 inh: blocks human hexokinase HKDC1 activity; 340,000 compounds, 0.16% hits; Q2TB90; inhibition, % at 20 µM; recombinant HKDC1, G6PDH/diaphorase resazurin coupled fluorescence; AID 493160;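 active means inhibition above about 35% when tested at 20 µM, limit read from the data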
Target sequence (Q2TB90 whole entry, looked up): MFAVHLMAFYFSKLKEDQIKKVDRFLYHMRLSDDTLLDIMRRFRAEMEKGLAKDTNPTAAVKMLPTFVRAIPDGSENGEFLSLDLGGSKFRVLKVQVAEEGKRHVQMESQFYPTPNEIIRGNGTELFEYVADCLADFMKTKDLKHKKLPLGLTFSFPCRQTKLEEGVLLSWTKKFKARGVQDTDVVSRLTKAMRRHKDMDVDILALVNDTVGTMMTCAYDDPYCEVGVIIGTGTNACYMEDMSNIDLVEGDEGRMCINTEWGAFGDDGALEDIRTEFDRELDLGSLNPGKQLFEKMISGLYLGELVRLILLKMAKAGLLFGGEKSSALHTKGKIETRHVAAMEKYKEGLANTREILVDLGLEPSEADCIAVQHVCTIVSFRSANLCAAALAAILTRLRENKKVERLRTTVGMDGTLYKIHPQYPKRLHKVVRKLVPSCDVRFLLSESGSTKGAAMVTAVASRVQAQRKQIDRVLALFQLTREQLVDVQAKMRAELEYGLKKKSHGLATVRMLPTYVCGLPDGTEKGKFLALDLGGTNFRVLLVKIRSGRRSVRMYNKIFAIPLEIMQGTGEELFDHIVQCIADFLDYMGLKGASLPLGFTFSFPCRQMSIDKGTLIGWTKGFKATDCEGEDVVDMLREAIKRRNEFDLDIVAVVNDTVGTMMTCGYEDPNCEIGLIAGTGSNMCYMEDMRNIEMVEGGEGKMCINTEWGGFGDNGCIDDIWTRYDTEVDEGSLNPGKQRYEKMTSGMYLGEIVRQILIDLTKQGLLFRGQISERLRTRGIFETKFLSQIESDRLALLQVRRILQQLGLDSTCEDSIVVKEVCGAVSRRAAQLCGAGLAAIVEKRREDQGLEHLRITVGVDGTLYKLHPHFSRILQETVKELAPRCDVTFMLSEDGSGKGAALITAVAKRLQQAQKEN
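Test system: recombinant HKDC1 (HK5) hexokinase enzyme, produced in-house; Amount: enzyme 5 µg/mL final; Buffer or medium: Tris pH 8.0 buffer with MgCl2, Tween-20, BSA, BME; Reagent: glucose and ATP substrates; Doses: 20 µM test compound, 1% DMSO; Incubation: 90 min reaction incubation at room temperature, dark; Detection: resorufin fluorescence at 613 nm.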
PKA-R1A act: activates the PKA-R1A holoenzyme complex; P00514+P68181; PKA-R1A dissociation, Cy5-IP20 fluorescence polarization; scaled: DMSO 0%, 113 µM cGMP 100%; activation, % at 11.4 µM; 340,000 compounds, 0.083% hits;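 active means percent activation above the mean of all tested compounds plus 3 SD, cut at about 19% in these data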;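 further: higher means more PKAc released from R1A so a rise in polarization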
T cell modulator: T cell immune modulators affecting CD8 T cell-vesicle binding. 2C CD8+ T cell-vesicle binding, flow cytometry; hits give low values. response (vesicle binding), % at 7 µM. 330,000 compounds, 0.068% hits;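 active means response, share of CD8 T cells binding vesicles, and their 90th percentile fluorescence all below set limits, cut at about 80% in these data, passing the limit was not always enough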;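 further: values below 100% mean blocked vesicle binding to the CD8+ T cells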
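Material: murine 2C transgenic CD8+ T lymphocytes / Also added: QL9-peptide-loaded Drosophila micro-vesicles bearing Ld, ICAM-1 and B7-1 / Schedule: binding step 1.5 h, 37 °C, antibody labelling 20 min, ice / Signal: flow cytometry, PE anti-B7-1 (FL2) versus Alexa647 anti-CD8 (FL8), PFA-fixed / Evaluation: percent CD8+ FL2 mean versus row control / Benchmarks: naked versus QL9-loaded vesicles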
HKDC1 act conf: confirmation of human HKDC1 activators. shares compounds with HKDC1 inh. recombinant HKDC1, G6PDH/diaphorase resazurin fluorescence; hits give low values. inhibition, % at 20 µM. 740 compounds, 14% hits;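 active means inhibition at or below a set negative limit, negative inhibition meaning the enzyme was activated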
ATG4B conf: ATG4B (human) inhibition, single-dose confirmed | AID 504757 | 320 compounds, 92% hits | shares compounds with ATG4B inhibitor | inhibition, % at 8.33 µM | ATG4B protease fluorescent substrate cleavage assay; in the data active means inhibition above about 39%
PLA2 counter: inhibits human PLA2, flagging false ATG4B inhibitors; 1,600 compounds, 66% hits; inhibition, % at 8.33 µM; purified PLA2, NBD-C6-HPC fluorescence, 45 min; shares compounds with ATG4B inhibitor; in the data active means inhibition above about 50%
PfGluPho conf: confirmation of Plasmodium falciparum G6PD inhibitors; inhibition, % at 20 µM; 2,400 compounds, 34% hits; AID 504753; recombinant PfGluPho, NADPH-diaphorase-resazurin fluorescence; shares compounds with PfG6PD inh;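 active means inhibition of at least 50% at 20 µM in any single replicate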
Diaph ctr 10uM: inhibits diaphorase or oxidizes, flagging false PfG6PD hits; shares compounds with PfG6PD inh; diaphorase-coupled resazurin reduction, fluorescence, NADPH 10 uM; inhibition, % at 20 µM; 820 compounds, 39% hits; AID 504862;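 active means average inhibition reaching 50% or more with the compound at 20 µM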;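 further: resorufin red fluorescence formed as diaphorase reduces resazurin using NADPH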
Diaph ctr 30uM: inhibits diaphorase or oxidizes, flagging false PfG6PD hits | shares compounds with PfG6PD inh | Diaphorase/resazurin coupled assay, resorufin fluorescence, 30 uM NADPH | inhibition, % at 20 µM | 820 compounds, 29% hits | AID 504863;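 active means inhibition averaging 50% or more, tested at 20 µM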
Each line names hits and unclear results; the compound was inactive in the other large screens (follow-up assays come after a bar, where shown). The list is not random: actives were taken first. Their share in the collection is about 1.6%.

CCc1ccc(N2C(=O)CN(Cc3cc(OC)c(OC)c(OC)c3)C2=S)cc1	none
O=C(C[C@H]1C/C=C\CC[C@@H](Cc2ccc(F)cc2)C(=O)OC[C@H]2CCCN2C1=O)NCCO	none
C[n+]1c(-c2ccccc2)cc2c(=Cc3ccc([N+](=O)[O-])cc3)c3ccccc3n21	PfG6PD inh 76, HKDC1 inh 36 (no result: T cell modulator) | HKDC1 act conf inactive | PfGluPho conf 50 | Diaph ctr 10uM inactive | Diaph ctr 30uM inactive
Cc1cc(Nc2ccc(Cl)cc2)n(-c2ccccc2)n1	none
CC(C)(C)c1cc(NC(=O)Nc2ccc(Cl)cc2Cl)no1	none
CN(C)c1ccc(C=c2c3cc(O)ccc3n3c2cc(-c2ccccc2)[n+]3C)cc1	PfG6PD inh 83, HKDC1 inh 56 (no result: T cell modulator) | HKDC1 act conf inactive | PfGluPho conf 89 | Diaph ctr 10uM inactive | Diaph ctr 30uM inactive
O=C1C(F)=CC(COC(c2ccccc2)(c2ccccc2)c2ccccc2)OC1n1cc(F)c(=O)[nH]c1=O (stereo not drawn)	PfG6PD inh 59, HKDC1 inh 40 (no result: T cell modulator) | HKDC1 act conf inactive | PfGluPho conf inactive
Cn1c2ccccc2c2ccc3c(c21)C(=O)C=CC3=O	PfG6PD inh 81, HKDC1 inh 37 (no result: T cell modulator) | HKDC1 act conf inactive | PfGluPho conf 53 | Diaph ctr 10uM inactive | Diaph ctr 30uM inactive
O=C1C=CC(=O)c2c(O)c(N3CCN(CCOCCO)CC3)c(Br)c(O)c21	PfG6PD inh 115, HKDC1 inh 46 (no result: T cell modulator) | HKDC1 act conf inactive | PfGluPho conf 87 | Diaph ctr 10uM 61 | Diaph ctr 30uM 53
C[C@H](CO)N1C[C@H](C)[C@@H](CN(C)Cc2ccc(C(=O)O)cc2)Oc2c(NS(=O)(=O)c3cn(C)cn3)cccc2C1=O	none
Oc1ccc(/C=N/NC(=S)Nc2cccnc2)cc1O	none
CC1(OC(=O)C2CCCC2)C(=O)C=C2C=C(c3ccsc3)N(CCc3c[nH]c4ccccc34)C=C2C1=O (stereo not drawn)	PfG6PD inh 78, HKDC1 inh 35 | HKDC1 act conf inactive | PfGluPho conf 66 | Diaph ctr 10uM inactive | Diaph ctr 30uM inactive
COc1ccc(C(=O)C(C)OC(=O)CCN2C(=O)C3CC=CCC3C2=O)cc1 (stereo not drawn)	none
C=CCN1C=C2C(=O)C(C)(OC(=O)CCC(=O)OC)C(=O)C(Br)=C2C=C1c1ccc(OC)cc1 (stereo not drawn)	PfG6PD inh 86, HKDC1 inh 36 | HKDC1 act conf inactive | PfGluPho conf 55 | Diaph ctr 10uM inactive | Diaph ctr 30uM inactive
O=C1C=CC(=O)c2c(O)c(N3CCN(CCO)CC3)c(Cl)c(O)c21	PfG6PD inh 103 (no result: T cell modulator) | HKDC1 act conf inactive | PfGluPho conf 89 | Diaph ctr 10uM 54 | Diaph ctr 30uM 57
COC(=O)CCC(=O)OC1(C)C(=O)C2=CN(c3ccc(OC)cc3)C(c3ccc(OC)cc3)=CC2=C(Br)C1=O (stereo not drawn)	PfG6PD inh 71 | HKDC1 act conf inactive | PfGluPho conf 48 | Diaph ctr 10uM inactive | Diaph ctr 30uM inactive
O=C(NCc1ccc(F)cc1)c1cccc2c1C(=O)c1ccc(N3CCC(N4CCCCC4)CC3)cc1S2(=O)=O	none (no result: ATG4B inhibitor, HKDC1 inh, T cell modulator)
